Measured values published in ChEMBL document CHEMBL1149387, “Novel potent hepatitis C virus NS3 serine protease inhibitors derived from proline-based macrocycles” (J Med Chem, 2006).
Numbered stars: 1 amine (or outer) side, 2 acyl side, 3 side chain; on linkers, the order of the positions; unused ones are H or OH. Square brackets hold non-standard residues; d marks the D form. Peptide text beside a SMILES is read from it. * marks the point of attachment. Hyp = O=C(O)[C@@H]1C[C@@H](O)CN1; X1 = CCCC(N[*:1])C(=O)C(=O)[*:2]; Chg = N[C@H](C(=O)O)C1CCCCC1; Phg = N[C@H](C(=O)O)c1ccccc1; Boc = CC(C)(C)OC(=O)*; tBu = CC(C)(C)*

Assays:
NS3 = NS3 (Hepatitis C virus, UniProt A3EZJ3); experiment: Inhibitory activity against HCV NS3 protease; set-up: species or system Hepacivirus hominis
Sequence of NS3 (A3EZJ3 whole entry): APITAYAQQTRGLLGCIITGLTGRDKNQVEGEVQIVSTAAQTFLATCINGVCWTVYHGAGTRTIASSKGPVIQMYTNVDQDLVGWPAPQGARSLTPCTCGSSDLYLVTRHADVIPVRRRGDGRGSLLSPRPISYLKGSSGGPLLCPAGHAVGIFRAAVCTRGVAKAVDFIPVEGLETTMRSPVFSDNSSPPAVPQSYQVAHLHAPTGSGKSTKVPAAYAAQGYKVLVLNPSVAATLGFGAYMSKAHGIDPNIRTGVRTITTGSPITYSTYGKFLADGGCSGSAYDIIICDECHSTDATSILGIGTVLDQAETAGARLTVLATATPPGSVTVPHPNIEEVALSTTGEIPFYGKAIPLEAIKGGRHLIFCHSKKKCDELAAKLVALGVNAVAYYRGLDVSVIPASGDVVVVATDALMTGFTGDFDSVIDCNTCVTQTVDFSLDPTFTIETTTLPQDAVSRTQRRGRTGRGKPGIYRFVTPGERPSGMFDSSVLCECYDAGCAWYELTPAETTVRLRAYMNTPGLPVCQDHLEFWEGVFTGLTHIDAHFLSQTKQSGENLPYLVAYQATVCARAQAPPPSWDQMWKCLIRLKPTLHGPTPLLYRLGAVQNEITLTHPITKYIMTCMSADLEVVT
Summary of the method: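 Continuous assay with a single-chain NS3 serine protease carrying tethered NS4A. Values are reported as Ki*, the equilibrium constant that reflects the reversible covalent bond formed between the inhibitor ketone and the active-site serine, plus other enzyme–inhibitor contacts. Most inhibitors were tested as an inseparable mixture of two diastereomers at the P1 R-centre.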

Hepatitis C virus = experiment: Inhibition of HCV replication in a cellular replicon assay; assay type: functional, organism-based, Hepacivirus hominis
[1] = Selectivity for HNE over HCV NS3 protease
[2] = AUC in orally dosed rat; assay type: ADME, organism-based; details: plasma, po
[3] = AUC in iv dosed rat; assay type: ADME, organism-based; details: plasma
[4] = Oral bioavailability in rat; assay type: ADME, organism-based; details: in vivo
[5] = AUC in sc dosed rat; assay type: ADME, organism-based; details: plasma
[6] = Bioavailability in sc dosed rat; assay type: ADME, organism-based; details: in vivo

| Ki (NS3) | Compound | also measured |
| --- | --- | --- |
| 0.006 µM | CCCC(NC(=O)[C@@H]1C[C@@H]2CN1C(=O)[C@H](C1CCCCC1)NC(=O)Cc1cccc(c1)OCCC(C)(C)O2)C(=O)C(=O)NCC(=O)N[C@H](C(=O)N(C)C)c1ccccc1 (some centres not stated) | IC50 (Hepatitis C virus): 0.13 µM; Ratio Ki [1]: 107; AUC [2]: 0.46 µM·h; AUC [3]: 2.2 µM·h; bioavailability [4]: 2.1%; AUC [5]: 16.5 µM·h; bioavailability [6]: 77% |
| 0.22 µM | CCCC(NC(=O)[C@@H]1C[C@@H]2CN1C(=O)[C@H](C1CCCCC1)NC(=O)Cc1cccc(c1)OCCC(C)(C)O2)C(=O)C(N)=O (some centres not stated) | AUC [2]: 0.3 µM·h |
| 0.088 µM | CCCC(NC(=O)[C@@H]1C[C@@H]2CN1C(=O)[C@H](C1CCCCC1)NC(=O)Cc1cccc(c1)OCCC(C)(C)O2)C(=O)C(=O)NCC(=O)OCc1ccccc1 (some centres not stated) |  |
| 0.016 µM | CCCC(NC(=O)[C@@H]1C[C@@H]2CN1C(=O)[C@H](C1CCCCC1)NC(=O)Cc1cccc(c1)OCCC(C)(C)O2)C(=O)C(=O)NCC(=O)N[C@H](C(=O)OC(C)(C)C)c1ccccc1 (some centres not stated) |  |
| 0.017 µM | CCCC(NC(=O)[C@@H]1C[C@@H]2CN1C(=O)[C@H](C(C)(C)C)NC(=O)Cc1cccc(c1)OCCC(C)(C)O2)C(=O)C(=O)NCC(=O)N[C@H](C(=O)N(C)C)c1ccccc1 (some centres not stated) | IC50 (Hepatitis C virus): 0.2 µM; Ratio Ki [1]: 306 |
| 0.53 µM | C=CCNC(=O)C(=O)C(CCC)NC(=O)[C@@H]1C[C@@H]2CN1C(=O)[C@H](C1CCCCC1)NC(=O)Cc1cccc(c1)OCCC(C)(C)O2 (some centres not stated) | IC50 (Hepatitis C virus): 0.4 µM; AUC [2]: 26.3 µM·h; AUC [3]: 13.6 µM·h; bioavailability [4]: 97%; AUC [5]: 34.7 µM·h |
| 0.06 µM | CCCC(NC(=O)[C@@H]1C[C@@H]2CN1C(=O)[C@H](C1CCCCC1)NC(=O)Cc1cccc(c1)OCCCO2)C(=O)C(=O)NCC(=O)N[C@H](CO)c1ccccc1 (some centres not stated) |  |
| 0.019 µM | CCCC(NC(=O)[C@@H]1C[C@@H]2CN1C(=O)[C@H](C(C)C)NC(=O)Cc1cccc(c1)OCCC(C)(C)O2)C(=O)C(=O)NCC(=O)N[C@H](C(=O)N(C)C)c1ccccc1 (some centres not stated) |  |

The next lines start with the molecule.

| Compound | Ki (NS3) | also measured |
| --- | --- | --- |
| C=CCNC(=O)C(=O)C(CCC)NC(=O)[C@@H]1C[C@@H]2CN1C(=O)[C@H](C1CCCCC1)NC(=O)Cc1cccc(c1)OCCCO2 (some centres not stated) | 10 µM |  |
| CCCC(NC(=O)[C@@H]1C[C@@H]2CN1C(=O)[C@H](C1CCCCC1)NC(=O)Cc1cccc(c1)OCCCO2)C(=O)C(=O)NCC(=O)N[C@H](C(=O)OC(C)(C)C)c1ccccc1 (some centres not stated) | 0.044 µM |  |
| CCC[C@@H](NC(=O)[C@@H]1C[C@@H]2CN1C(=O)[C@H](C1CCCCC1)NC(=O)Cc1cccc(c1)OCCCO2)C(=O)C(=O)NCC(=O)N[C@H](C(=O)N(C)C)c1ccccc1 | 0.5 µM |  |
| CCC[C@H](NC(=O)[C@@H]1C[C@@H]2CN1C(=O)[C@H](C1CCCCC1)NC(=O)Cc1cccc(c1)OCCCO2)C(=O)C(=O)NCC(=O)N[C@H](C(=O)N(C)C)c1ccccc1 | 0.008 µM | IC50 (Hepatitis C virus): 0.4 µM; Ratio Ki [1]: 46; AUC [2]: 1.5 µM·h; AUC [3]: 23.1 µM·h; bioavailability [4]: 3%; AUC [5]: 41.6 µM·h; bioavailability [6]: 90% |
| CCCC(NC(=O)[C@@H]1C[C@@H]2CN1C(=O)[C@H](C1CCCCC1)NC(=O)Cc1cccc(c1)OCCC(C)(C)O2)C(=O)C(=O)NCC(=O)O (some centres not stated) | 0.72 µM |  |
| CCCC(NC(=O)[C@@H]1C[C@@H]2CN1C(=O)[C@H](C1CCCCC1)NC(=O)Cc1cccc(c1)OCCCO2)C(=O)C(=O)O (some centres not stated) | 6.1 µM |  |
| CCCC(NC(=O)[C@@H]1C[C@@H]2CN1C(=O)[C@H](C1CCCCC1)NC(=O)Cc1cccc(c1)OCCCO2)C(=O)C(=O)NCC(=O)OCc1ccccc1 (some centres not stated) | 0.43 µM |  |
| CCCC(NC(=O)[C@@H]1C[C@@H]2CN1C(=O)[C@H](C1Cc3ccccc3C1)NC(=O)Cc1cccc(c1)OCCC(C)(C)O2)C(=O)C(=O)NCC(=O)N[C@H](C(=O)N(C)C)c1ccccc1 (some centres not stated) | 0.04 µM |  |
| CCCC(NC(=O)[C@@H]1C[C@@H](OC(C)(C)C)CN1C(=O)[C@@H](NC(=O)OC(C)(C)C)C1CCCCC1)C(=O)C(=O)NCC(=O)N[C@H](C(N)=O)c1ccccc1 (some centres not stated) (Boc-[Chg][Hyp](tBu)[X1]G[Phg]-NH2) | 0.22 µM |  |
| CCCC(NC(=O)[C@@H]1C[C@@H]2CN1C(=O)[C@H](C1CCCCC1)NC(=O)Cc1cccc(c1)OCCCO2)C(=O)C(=O)NCC(=O)N[C@H](C#N)c1ccccc1 (some centres not stated) | 0.31 µM |  |
| CCCC(NC(=O)[C@@H]1C[C@@H]2CN1C(=O)[C@H](C1CCCCC1)NC(=O)Cc1cccc(c1)OCCCO2)C(=O)C(=O)NCC(=O)N[C@H](C(=O)O)c1ccccc1 (some centres not stated) | 0.01 µM |  |
| CCCC(NC(=O)[C@@H]1C[C@@H]2CN1C(=O)[C@H](C(C)CC)NC(=O)Cc1cccc(c1)OCCC(C)(C)O2)C(=O)C(=O)NCC(=O)N[C@H](C(=O)N(C)C)c1ccccc1 (some centres not stated) | 0.07 µM |  |
| CCCC(NC(=O)[C@@H]1C[C@@H]2CN1C(=O)[C@H](c1ccccc1)NC(=O)Cc1cccc(c1)OCCC(C)(C)O2)C(=O)C(=O)NCC(=O)N[C@H](C(=O)N(C)C)c1ccccc1 (some centres not stated) | 0.046 µM |  |
| CCCC(NC(=O)[C@@H]1C[C@@H]2CN1C(=O)[C@H](C1CCCCC1)NC(=O)Cc1cccc(c1)OCCCO2)C(=O)C(=O)NCC(=O)NCc1ccccc1 (some centres not stated) | 1.1 µM |  |
| CCCC(NC(=O)[C@@H]1C[C@@H]2CN1C(=O)[C@H](C1CCCCC1)NC(=O)Cc1cccc(c1)OCCC(C)(C)O2)C(=O)C(=O)NCC(=O)NCc1ccccc1 (some centres not stated) | 0.269 µM |  |
| CCCC(NC(=O)[C@@H]1C[C@@H]2CN1C(=O)[C@H](C1CCCCC1)NC(=O)Cc1cccc(c1)OCCCO2)C(=O)C(=O)NCC(=O)O (some centres not stated) | 7.4 µM |  |
| CCCC(NC(=O)[C@@H]1C[C@@H]2CN1C(=O)[C@H](C1CCCCC1)NC(=O)Cc1cccc(c1)OCCCO2)C(=O)C(=O)NC (some centres not stated) | 9.9 µM |  |
